Assay results published in ChEMBL document CHEMBL3232820, “Improved total synthesis and biological evaluation of potent apratoxin S4 based anticancer agents with differential stability and further enhanced activity” (J Med Chem, 2014).
Activity calls are given as the source filed them. The calls are words filed in the database; no cut-off is given here.

Columns and labels:
Liver [1] = assay: Metabolic stability in CD1 mouse liver microsomes assessed as compound remaining at 1 uM after 5 mins by HPLC-MS analysis; assay type: ADME
Summary of the method: (§1)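 Pooled female CD1 mouse liver microsomes, 0.5 mg/mL protein final, in 100 mM phosphate pH 7.4 at 37 °C; compound 1 μM final, with or without NADPH-regenerating system; 3 min to 2 h; quenched with ethyl acetate, harmine internal standard; HPLC-MS (MRM); % remaining versus t0 peak-area ratio; triplicate.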

HCT-116 [2] = assay: Downregulation of human MET protein expression in HCT116 cells up to 10 uM after 24 hrs by Western blotting analysis; assay type: functional, cell-based
Summary of the method: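 HCT116 cells seeded 4×10^5/well, treated next day with a concentration series (solvent control 1% EtOH) for 24 h; whole-cell lysates, equal protein by BCA, 4–12% SDS-PAGE, PVDF transfer, anti-Met immunoblot with chemiluminescent detection.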

Liver [3] = assay: Metabolic stability in CD1 mouse liver microsomes assessed as compound remaining at 1 uM after 120 mins by HPLC-MS analysis in presence of NADPH; assay type: ADME; settings: 2 h; summary of the method: as §1
Liver [4] = assay: Metabolic stability in CD1 mouse liver microsomes assessed as compound remaining at 1 uM after 15 mins by HPLC-MS analysis in presence of NADPH; assay type: ADME; settings: 0.25 h; summary of the method: as §1
[5] = Half life in phosphate buffer at 25 ug/ml at pH 4.88 by HPLC-MS analysis; assay type: physicochemical
Summary of the method: (§2)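 Compound (10 μL of 25 μg/mL) spiked into 100 μL of 100 mM phosphate buffer, pH 4.88 or pH 7.4, incubated 0.25 min to 24 h; ethyl acetate extraction with harmine internal standard; HPLC-MS (MRM); remaining amount from calibration curve.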

[6] = Half life in phosphate buffer at 25 ug/ml at pH 7.4 by HPLC-MS analysis; assay type: physicochemical; summary of the method: as §2
[7] = biological target: T1, Vascular endothelial growth factor A, long form (Homo sapiens, UniProt P15692); assay: Inhibition of VEGF-A production in human HCT116 cells after 12 hrs by alphaLISA assay; assay type: cell-based, HCT-116
T1 sequence (P15692 whole entry): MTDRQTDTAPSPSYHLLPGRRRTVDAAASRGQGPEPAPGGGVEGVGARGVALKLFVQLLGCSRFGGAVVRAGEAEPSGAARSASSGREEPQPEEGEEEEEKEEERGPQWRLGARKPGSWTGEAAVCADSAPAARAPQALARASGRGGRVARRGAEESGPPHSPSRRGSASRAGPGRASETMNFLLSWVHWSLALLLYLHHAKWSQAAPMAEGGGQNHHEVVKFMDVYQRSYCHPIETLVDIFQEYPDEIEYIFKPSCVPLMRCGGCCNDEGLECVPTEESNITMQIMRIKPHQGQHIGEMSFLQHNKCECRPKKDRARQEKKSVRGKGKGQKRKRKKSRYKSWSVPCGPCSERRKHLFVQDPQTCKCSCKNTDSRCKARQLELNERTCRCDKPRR

Liver [8] = assay: Metabolic stability in CD1 mouse liver microsomes assessed as compound remaining at 1 uM after 3 mins by HPLC-MS analysis in presence of NADPH; assay type: ADME; settings: 0.05 h; summary of the method: as §1
HCT-116 [9] = assay: Antiproliferative activity against human HCT116 cells after 48 hrs by MTT assay; assay type: functional, cell-based; settings: HCT-116, 48 h
HCT-116 [10] = assay: Metabolic stability in human HCT116 cells at 25 ug/ml up to 24 hrs by HPLC-MS analysis; assay type: ADME, cell-based; settings: hct-116, 24 h
Summary of the method: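 HCT116 lysate diluted in 25 mM Tris-HCl pH 8.0 to 0.7 mg/mL protein, 100 μL; incubated with compound (10 μL of 25 μg/mL) 0.25 min to 24 h; ethyl acetate extraction with harmine; HPLC-MS (MRM); remaining amount from calibration curve.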

Liver [11] = assay: Metabolic stability in CD1 mouse liver microsomes assessed as compound remaining at 1 uM after 5 mins by HPLC-MS analysis in presence of NADPH; assay type: ADME; summary of the method: as §1
Liver [12] = assay: Metabolic stability in CD1 mouse liver microsomes assessed as compound remaining at 1 uM after 15 mins by HPLC-MS analysis; assay type: ADME; settings: 0.25 h; summary of the method: as §1
Liver [13] = assay: Metabolic stability in CD1 mouse liver microsomes assessed as compound remaining at 1 uM after 60 mins by HPLC-MS analysis; assay type: ADME; settings: 1 h; summary of the method: as §1
Liver [14] = assay: Metabolic stability in CD1 mouse liver microsomes assessed as compound remaining at 1 uM after 30 mins by HPLC-MS analysis in presence of NADPH; assay type: ADME; settings: 0.5 h; summary of the method: as §1
Liver [15] = assay: Metabolic stability in CD1 mouse liver microsomes assessed as compound remaining at 1 uM after 30 mins by HPLC-MS analysis; assay type: ADME; settings: 0.5 h; summary of the method: as §1
Liver [16] = assay: Metabolic stability in CD1 mouse liver microsomes assessed as compound remaining at 1 uM after 120 mins by HPLC-MS analysis; assay type: ADME; settings: 2 h; summary of the method: as §1
Liver [17] = assay: Metabolic stability in CD1 mouse liver microsomes assessed as compound remaining at 1 uM after 60 mins by HPLC-MS analysis in presence of NADPH; assay type: ADME; settings: 1 h; summary of the method: as §1
Liver [18] = assay: Metabolic stability in CD1 mouse liver microsomes assessed as compound remaining at 1 uM after 3 mins by HPLC-MS analysis; assay type: ADME; settings: 0.05 h; summary of the method: as §1
[19] = Half life in CD1 mouse liver microsomes at 1 uM by HPLC-MS analysis in presence of NADPH; assay type: ADME
Plasma = assay: Metabolic stability in mouse plasma at 25 ug/ml up to 24 hrs by HPLC-MS analysis; assay type: ADME, cell-free
Summary of the method: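 Compound (10 μL of 25 μg/mL) added to 100 μL mouse serum, incubated 0.25 min to 24 h; ethyl acetate plus harmine quench/extraction, dried, reconstituted in acetonitrile; HPLC-MS (MRM); remaining amount from calibration curve.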

HCT-116 [20] = assay: Antitumor activity against human HCT116 cells xenografted in ip dosed nu/nu mouse assessed as tumor growth inhibition administered for 16 days; assay type: functional, organism-based
Summary of the method: (§3)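 Female nu/nu mice, 3–5 weeks old; 1×10^6 HCT116 cells in saline injected sc in left rear flank; daily ip 0.1 or 0.25 mg/kg (2 or 5 μg/mouse) or DMSO vehicle, 16 days; n = 7 treated, 6 vehicle; caliper volumes daily (W²×L×0.5); tumours starting above 100 mm³ excluded.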

Mus musculus [21] = assay: Toxicity in nu/nu mouse xenografted with human HCT116 cells assessed as body weight loss at 0.1 to 0.25 mg/kg, ip for 16 days; assay type: organism-based, HCT-116; set-up: dose 0.1-0.25 mg/kg, route intraperitoneal; settings: in vivo, 384 h
Mus musculus [22] = assay: Toxicity in nu/nu mouse xenografted with human HCT116 cells assessed as abnormal behavior at 0.1 to 0.25 mg/kg, ip for 16 days; assay type: organism-based, HCT-116; set-up: dose 0.1-0.25 mg/kg, route intraperitoneal; settings: in vivo, 384 h
HCT-116 [23] = assay: Antitumor activity against human HCT116 cells xenografted in nu/nu mouse assessed as tumor growth inhibition at 0.1 mg/kg, ip for 16 days relative to control; assay type: functional; settings: HCT-116, ip, 384 h, route intraperitoneal, read-out: TGI; summary of the method: as §3
HCT-116 [24] = assay: Downregulation of VEGFR2 protein expression in human HCT116 cells xenografted in nu/nu mouse at 0.25 mg/kg, ip for 16 days by immunoblotting analysis; assay type: functional, organism-based; set-up: dose 0.25 mg/kg
Summary of the method: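 Xenograft tumours harvested at the end of the daily ip efficacy study in nu/nu mice bearing sc HCT116 tumours were analysed by immunoblotting with anti-VEGFR2 antibody.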

CC[C@H](C)[C@H]1C(=O)N2CCC[C@H]2C(=O)O[C@H](C(C)(C)C)C[C@@H](C)C[C@H](O)CC2=N[C@@H](CCC(=O)N[C@@H](Cc3ccc(OC)cc3)C(=O)N(C)[C@@H](C)C(=O)N1C)CS2
Stability (Liver [1]): 60.5% | Activity (HCT-116 [2]): Active | Stability (Liver [3]): 4.3% | Stability (Liver [4]): 52.4% | half-life at 25 ug/ml [5]: > 24 h | half-life at 25 ug/ml [6]: > 24 h | IC50 [7]: 0.3 nM | Stability (Liver [8]): 54.95% | IC50 (HCT-116 [9]): 1.25 nM | Stability (HCT-116 [10]): Stable | Stability (Liver [11]): 18.7% | Stability (Liver [12]): 76.55% | Stability (Liver [13]): 54.5% | Stability (Liver [14]): 6.1% | Stability (Liver [15]): 54.8% | Stability (Liver [16]): 53.85% | Stability (Liver [17]): 5.41% | Stability (Liver [18]): 66.6% | half-life at 1 µM [19]: < 5 min | Stability (Plasma): Stable

CC[C@H](C)[C@H]1C(=O)N2CCC[C@H]2C(=O)O[C@H](C(C)(C)C)C[C@@H](C)C[C@H](O)[C@H](C)C2=N[C@H](CCC(=O)N[C@@H](Cc3ccc(OC)cc3)C(=O)N(C)[C@@H](C)C(=O)N1C)CS2
Stability (Liver [1]): 71.4% | Activity (HCT-116 [2]): Active | Stability (Liver [3]): 5.63% | Stability (Liver [4]): 3.55% | half-life at 25 ug/ml [5]: > 24 h | half-life at 25 ug/ml [6]: > 24 h | IC50 [7]: 0.12 nM | Stability (Liver [8]): 51.4% | IC50 (HCT-116 [9]): 0.69 nM | Stability (HCT-116 [10]): Stable | Stability (Liver [11]): 17.8% | Stability (Liver [12]): 45.25% | Stability (Liver [13]): 48.45% | Stability (Liver [14]): 3.73% | Stability (Liver [15]): 56.05% | Stability (Liver [16]): 56.25% | Stability (Liver [17]): 6.06% | Stability (Liver [18]): 83.1% | half-life at 1 µM [19]: < 5 min | Stability (Plasma): Stable

CC[C@H](C)[C@H]1C(=O)N2CCC[C@H]2C(=O)O[C@H](C(C)(C)C)C[C@@H](C)C[C@H](O)[C@H](C)C2=N[C@@H](CCC(=O)N[C@@H](Cc3ccc(OC)cc3)C(=O)N(C)[C@@H](C)C(=O)N1C)CS2 [APRATOXIN S4]
Stability (Liver [1]): 70.8% | Activity (HCT-116 [2]): Active | Stability (Liver [3]): 6.02% | Stability (Liver [4]): 10.07% | half-life at 25 ug/ml [5]: > 24 h | half-life at 25 ug/ml [6]: > 24 h | IC50 [7]: 0.32 nM | Stability (Liver [8]): 39.55% | IC50 (HCT-116 [9]): 1.43 nM | Stability (HCT-116 [10]): Stable | Stability (Liver [11]): 32.2% | Stability (Liver [12]): 87.2% | Stability (Liver [13]): 87.1% | Stability (Liver [14]): 9.58% | Stability (Liver [15]): 73.85% | Stability (Liver [16]): 55.25% | Stability (Liver [17]): 10% | Stability (Liver [18]): 87.05% | half-life at 1 µM [19]: < 5 min | Stability (Plasma): Stable

CC[C@H](C)[C@H]1C(=O)N2CCC[C@H]2C(=O)O[C@H](C(C)(C)C)C[C@@H](C)C[C@H](O)C(C)(C)C2=N[C@@H](CCC(=O)N[C@@H](Cc3ccc(OC)cc3)C(=O)N(C)[C@@H](C)C(=O)N1C)CS2
Stability (Liver [1]): 77.45% | Activity (HCT-116 [2]): Active | Stability (Liver [3]): 5.01% | Stability (Liver [4]): 8.28% | half-life at 25 ug/ml [5]: > 24 h | TGI (HCT-116 [20]): Dose-dependent effect | half-life at 25 ug/ml [6]: > 24 h | IC50 [7]: 0.47 nM | Stability (Liver [8]): 37.2% | IC50 (HCT-116 [9]): 1.99 nM | Activity (Mus musculus [21]): Non-toxic | Activity (Mus musculus [22]): Non-toxic | Stability (HCT-116 [10]): Stable | Stability (Liver [11]): 17.3% | Stability (Liver [12]): 63.45% | Stability (Liver [13]): 81.25% | inhibition in vivo at 0.1 mg/kg (HCT-116 [23]): 50% | Stability (Liver [14]): 4.83% | Stability (Liver [15]): 74.75% | Stability (Liver [16]): 70.05% | Stability (Liver [17]): 3.55% | Activity (HCT-116 [24]): Active | Stability (Liver [18]): 74.1% | half-life at 1 µM [19]: < 5 min | Stability (Plasma): Stable
